Compounds with a hit are over-represented: about 2.3% of the library has one in this group of screens.
DDE Tn7 FP inh = DD(E)-Tn7 binding inhibition, primary FP screen. P02675. FP displacement of FITC-Tn7 peptide from fibrin DD(E); 0% = median of compound wells per plate. inhibition, % at 8.3 µM. 370,000 compounds, 0.13% hits;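 active = inhibition above the mean of compounds falling within the control limits plus 3 SD of them, cut at about 14% in these data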;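 note: 0% = plate median of compound wells and 100% = 10 µM Aha-Tn7 peptide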
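Measure: % inhibition scaled between sample-field median and high-control FP; Test system: human fibrin DD(E); Quantity: 2 µM final DD(E) protein; Doses: one dose, 8.3 µM nominal; Schedule: compound with protein 10 min, then 3 h after probe, room temperature; Detection: fluorescence polarization; Medium: Tris buffer with calcium and detergent, pH 7.8.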
ADAM10 inh = inhibits human ADAM10. 370,000 compounds, 0.62% hits. O14672. recombinant ADAM10, EDANS/DABCYL FRET peptide cleavage, 3 h. inhibition, % at 7 µM;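 active = inhibition above a per-campaign cutoff equal to the mean of compounds falling between control-based bounds plus 3 SD, cut at about 20% in these data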;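 note: 0% = DMSO wells while the 100% control is not disclosed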
Tn6 DDE FP = DD(E)-Tn6 binding inhibition, primary FP screen. P02675. Fibrin DD(E) TRITC-Tn6 fluorescence polarization displacement. inhibition, % at 8.3 µM. 370,000 compounds, 0.21% hits. AID 720509;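 active = inhibition above a per-campaign cutoff: mean of compounds within control limits plus 3 SD, cut at about 15% in these data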;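 note: 0% = median of all compound wells on the plate and 100% = blocking peptide control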
PLCb3 inh = inhibitors of human phospholipase C beta3. Q01970. Purified PLC-beta3, fluorogenic substrate, fluorescence. 370,000 compounds, 0.18% hits. inhibition, % at 12.2 µM; in the data active = inhibition above about 11%;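 note: 0% = median of compound wells on plate and 100% = full blocker control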
PLC-gamma1 inh = PLC-gamma1 (human) inhibition, primary screen. purified PLC-gamma1, fluorogenic substrate, fluorescence. inhibition, % at 12.2 µM. 370,000 compounds, 0.84% hits; in the data active = inhibition above about 9.5%
ADAM17 inh = inhibits human ADAM17; recombinant ADAM17, EDANS/DABCYL FRET peptide cleavage; inhibition, % at 6.95 µM; 370,000 compounds, 0.83% hits; AID 720648;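 active = inhibition above the mean of compounds lying between control limits plus 3 SD, set per campaign, cut at about 8.5% in these data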;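 note: 0% = DMSO-only wells as the low control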
Target sequence (P78536 215-824 limits assumed): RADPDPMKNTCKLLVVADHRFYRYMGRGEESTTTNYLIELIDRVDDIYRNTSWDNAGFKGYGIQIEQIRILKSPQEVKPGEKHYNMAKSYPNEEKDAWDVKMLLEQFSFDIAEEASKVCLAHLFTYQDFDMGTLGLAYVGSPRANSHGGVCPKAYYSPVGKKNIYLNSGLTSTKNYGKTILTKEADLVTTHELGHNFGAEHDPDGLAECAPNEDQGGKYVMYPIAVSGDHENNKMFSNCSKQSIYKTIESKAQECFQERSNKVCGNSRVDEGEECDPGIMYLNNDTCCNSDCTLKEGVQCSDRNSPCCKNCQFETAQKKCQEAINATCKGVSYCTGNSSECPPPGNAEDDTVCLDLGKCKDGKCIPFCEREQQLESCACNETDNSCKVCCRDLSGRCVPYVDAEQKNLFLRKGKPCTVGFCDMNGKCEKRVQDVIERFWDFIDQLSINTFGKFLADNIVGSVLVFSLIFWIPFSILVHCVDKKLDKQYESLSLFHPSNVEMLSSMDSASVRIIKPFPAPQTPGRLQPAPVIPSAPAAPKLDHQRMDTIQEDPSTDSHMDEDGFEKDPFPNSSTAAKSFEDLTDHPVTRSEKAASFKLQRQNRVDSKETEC
* marks the source's active call; other numbers are inactive results; i = inactive; + = active, no number.

SMILES	DDE Tn7 FP inh	ADAM10 inh	Tn6 DDE FP	PLCb3 inh	PLC-gamma1 inh	ADAM17 inh
CCc1nn(CC(=O)NCCCN(CC)Cc2ccccc2)c(=O)c2cc3sccc3n12	-2.9	1.3	0.6	2.8	10.6*	1.6
CC(OC(=O)c1ccco1)C(=O)Nc1ccc(C(F)(F)F)cc1 (centres undefined)	-4.0	1.3	6.3	-2.4	12.1*	1.3
CCCc1ccc(C2C3=C(CC(C)(C)CC3=O)NC3=C2C(=O)c2ccccc23)cc1 (centres undefined)	-8.5	11.8	-4.0	5.7	10.3*	7.9
O=C(NN=Cc1ccc(-c2ccccc2)cc1)c1cc(-c2ccc(Cl)cc2)n[nH]1	-7.1	-0.1	9.8	6.1	-0.3	-0.2
COP(=O)(CC(=O)O)C(CC(C)C)NC(=O)OCc1ccccc1 (centres undefined)	4.1	0.6	5.1	-1.0	-1.0	-0.7
Cc1nc2ncnn2c(C)c1CCC(=O)O	-1.9	0.3	-3.2	8.9	10.4*	2.6
CCOc1ccccc1CN(Cc1ccco1)S(=O)(=O)c1ccc(-n2cnnn2)c(OC)c1	-5.2	18.0	6.6	5.7	8.0	12.0*
Cn1cnnc1SCC(=O)NNC(=O)c1ccc([N+](=O)[O-])cc1	-2.6	0.5	0.5	-0.2	2.4	0.8
COc1cccc2c1C(=O)c1c(O)c3c(c(O)c1C2=O)C[C@@](O)(C(=O)CO)C[C@@H]3O[C@H]1C[C@H](N)[C@H](O)[C@H](C)O1	18.7*	-4.6	+	-83.6	-63.6	-4.2
Clc1ccc(CN2CCC(Cc3ccccc3)CC2)cc1	-4.3	8.2	-7.6	5.9	10.8*	0.3
CCN1CCN(c2nc3ccccc3nc2C(C#N)S(=O)(=O)c2ccc(C)cc2)CC1 (centres undefined)	-1.1	-0.1	-0.6	-37.5	-17.4	-3.9
COc1cccc(CNC(=O)CCCN2C(=O)COc3ccc(C)cc32)c1OC	3.7	-7.7	0.8	1.9	-1.2	2.6
COc1ccc(-n2c(SCC(=O)Nc3ccc(Oc4ccccc4)cc3)nnc2-c2cccnc2)cc1	5.3	-4.8	-3.7	-2.5	1.9	-2.9
COc1ccc(N2CCN(C(=O)CNC(=O)Cc3ccc(Cl)cc3)CC2)cc1	2.2	-8.1	0.4	-6.9	-3.1	-1.1
CCCN1CNc2c(c(=O)[nH]c(=S)n2CCc2cccc(Cl)c2Cl)C1	6.3	-13.9	2.7	-4.3	-0.1	-8.2
O=C(NC1CCCCC1)Oc1cc2oc(=O)sc2cc1Br	0.0	26.3*	-2.1	-5.3	6.8	4.4
S=C(Nc1ccc(Cl)cc1)NC1CCCCC1	-3.2	-19.4	-9.1	-11.7	-2.6	-9.0
CC(=O)c1ccc(N2CCN(C(=O)CCCn3c(=S)[nH]c4cc5c(cc4c3=O)OCO5)CC2)cc1	4.0	24.9*	-3.5	2.5	6.0	0.8
CCOC(=O)NC[C@@]1(C(=O)OC)CC(=O)N(Cc2ccc(Cl)cc2)[C@@H]1c1ccc(OC)cc1	-0.1	4.3	-0.6	-2.0	0.1	0.1
CC(C)CC(c1nnnn1Cc1cccs1)N1CCN(c2nc3ccccc3s2)CC1 (centres undefined)	4.6	5.7	8.5	9.6	9.9*	5.0
C=CCN(CC#CC1=CCCCC1)Cc1ccc(OC)cc1OC	-2.4	1.4	8.7	2.2	0.1	-0.6
CCc1ccc(NC(=O)CN(CC(=O)Nc2ccc(CC)cc2)CC(C)O)cc1 (centres undefined)	-1.1	6.4	3.3	-1.1	11.1*	6.0
CC1(C(=O)NS(=O)(=O)c2ccc(Cl)cc2)CCN1C(=O)CCc1ccc(Cl)cc1Cl (centres undefined)	-0.6	-5.5	6.4	-9.2	-3.6	-3.3
CC1CN(c2ccccc2)c2nc3c(c(=O)[nH]c(=O)n3C)n2C1 (centres undefined)	0.9	1.3	5.1	-5.8	1.6	-7.0
COc1ccc(C(C)=O)cc1Cn1c(C)c(C(=O)NCc2cccc(Cl)c2)sc1=O	-6.3	-11.4	-6.4	-6.0	2.3	2.5
SMILES	DDE Tn7 FP inh	ADAM10 inh	Tn6 DDE FP	PLCb3 inh	PLC-gamma1 inh	ADAM17 inh
CN(CC(=O)Nc1ccc(Cl)cc1)C(=O)Cn1[nH]c(=O)c2ccccc2c1=O	-0.1	6.2	0.1	-5.6	9.8*	-1.3
CCCCn1nnnc1C(c1ccccc1)N1CCN(c2ccccn2)CC1 (centres undefined)	3.5	-7.9	-4.4	1.7	-1.1	-5.1
O=C(O)c1cc(O)c2c(c1)C(=O)c1cccc(O)c1C2=O	3.1	-11.2	30.2*	-12.3	-14.0	-4.2
Fc1ccccc1/C=N/Nc1ncnc2nc[nH]c12	-1.0	3.4	4.2	6.2	9.8*	3.1
NS(=O)(=O)c1ccc(NC(=O)COc2ccc(C(=O)c3ccc(F)cc3)cc2)cc1	1.2	2.5	24.0*	-11.5	-3.8	-1.8
COc1cc(OC)cc(C(=O)OCn2nnc3ccccc3c2=O)c1	3.5	-11.2	1.3	-0.5	-0.7	-5.9
C/C(C/C(C)=C1/SC(=S)NC1=O)=C1\SC(=S)NC1=O	0.6	-0.4	-3.8	-3.4	72.9*	1.0
O=C(CCc1ccccc1)N[C@H]1[C@@H](OC(=O)c2cccnc2)CCC[C@]12C(=O)N(Cc1ccccc1)c1ccccc12	1.2	-3.3	2.2	-1.6	1.5	2.4
Cc1cc(C(=O)COC(=O)c2ccc3c(c2)OCO3)c(C)n1Cc1cccs1	-7.6	6.3	-0.8	4.3	10.4*	7.9
Clc1ccc(C2=CC(c3ccco3)n3ncnc3N2)cc1 (centres undefined)	15.8*	-430.2	-3.0	i	-454.0	-124.2
Cc1ccc(S(=O)(=O)Nc2ccccc2C(N)=O)cc1	0.1	-123.2	5.1	-14.9	-18.7	-30.6
O=C(NC1CCCCN(Cc2cccc(C(F)(F)F)c2)C1=O)c1cccc(F)c1 (centres undefined)	-0.9	2.7	1.1	0.1	0.8	-1.5
N#Cc1ccccc1Sc1ccccc1C(=O)Nc1ccc2ccccc2c1	0.8	17.1	0.5	-1.4	-1.8	8.6*
CN1C(=O)C2(NCCc3c2[nH]c2ccccc32)c2ccccc21 (centres undefined)	1.3	0.0	7.0	-0.4	2.7	-0.1
